The source of these data is ChEMBL document CHEMBL2396651, “Improving the biological activity of the antimicrobial peptide anoplin by membrane anchoring through a lipophilic amino acid derivative” (Bioorg Med Chem Lett, 2013).

A short description of data set [1]: Induction of membrane lysis in DOPC/DOPG large unilamellar vesicles model assessed as release of carboxyfluorescein at 50 ug/mL by fluorescence spectroscopic analysis relative to control. Type of data set: physicochemical.
Data set [2] in a line: Induction of membrane lysis in DOPC large unilamellar vesicles model assessed as release of carboxyfluorescein at 50 ug/mL by fluorescence spectroscopic analysis relative to control. Format: physicochemical.
A short description of data set [3]: Therapeutic index, ratio of EC50 for hemolysis of sheep erythrocytes to MIC for Staphylococcus aureus ATCC […]. Conditions: read-out: TI. The procedure, abridged: (§1)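 Computed as the hemolytic EC50 divided by the MIC against the named strain, both in the same mass-per-volume units. Both inputs come from this paper's hemoglobin-leakage and growth-inhibition assays.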

Data set [4] can be described thus: Therapeutic index, ratio of EC50 for hemolysis of sheep erythrocytes to MIC for Escherichia coli ATCC 8739. As to conditions: read-out: TI. The essentials: as §1
A short description of data set [5]: Hemolytic activity in sheep erythrocytes after 1 hr. Type of data set: ADME, cell-based. As to conditions: Ovis aries, Erythrocyte. The procedure, abridged: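 Red blood cells were exposed to the peptides, and hemoglobin leakage was the read-out.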
The test system of a further data set is Staphylococcus aureus. Nature of the data set: Antibacterial activity against Staphylococcus aureus ATCC […] assessed as growth inhibition after 24 hrs by broth microdilution method. Format: functional.
The next data set has as its system Escherichia coli. Nature of the data set: Antibacterial activity against Escherichia coli ATCC 8739 assessed as growth inhibition after 24 hrs by broth microdilution method. Type of data set: functional. As to conditions: ATCC 8739, 24 h.

Values after ≈ are worked out from the molar mass of the structure shown. Numbered stars: 1 amine (or outer) side, 2 acyl side, 3 side chain; on linkers, the order of the positions; unused ones are H or OH. Square brackets hold non-standard residues; d marks the D form. Peptide text beside a SMILES is read from it. * marks the point of attachment. X1 = CCCCCCCCC[C@H](N[*:1])C(=O)[*:2]; Decanoyl = CCCCCCCCCC(=O)* Where only a bound is given, the exact number is not on record here.

Regarding `CCCCCCCCC[C@H](NC(=O)[C@H](CC(C)C)NC(=O)[C@@H](NC(=O)[C@H](CCCCN)NC(=O)[C@@H](NC(=O)[C@H](CCCNC(=N)N)NC(=O)[C@H](CCCCN)NC(=O)[C@H](CC(C)C)NC(=O)[C@H](CC(C)C)NC(=O)CN)[C@@H](C)CC)[C@@H](C)O)C(N)=O` (H-GLLKRIKTL[X1]-NH2), the Activity in data set [1] and in data set [2] was 48% in each case. Moreover, the selectivity ratio in data set [3] was found to be 30.8; in data set [4], 3.7. Moreover, the EC50 in data set [5] stood at 77 µg/mL (≈ 62.9 µM). In addition, the MIC with Staphylococcus aureus turned out to be 2.5 µg/mL (≈ 2.04 µM); in the data set on Escherichia coli it was 10.3 µg/mL (≈ 8.42 µM).
Turning to H-GLLKRIKTLL-NH2 [ANOPLIN], the Activity in data set [1] worked out at 35%; in data set [2] it was 41%. Besides, the selectivity ratio in data set [3] was more than 24.3; in data set [4] it was more than 12.2. Besides, the concentration giving a half-maximal response (EC50) in data set [5] was more than 500 µg/mL. Further, the minimal inhibitory concentration (MIC) in the data set with Staphylococcus aureus stood at 20.6 µg/mL; in the data set on Escherichia coli, 41 µg/mL.
Take `CCCCCCCCCC(=O)NCC(=O)N[C@@H](CC(C)C)C(=O)N[C@@H](CC(C)C)C(=O)N[C@@H](CCCCN)C(=O)N[C@@H](CCCNC(=N)N)C(=O)N[C@H](C(=O)N[C@@H](CCCCN)C(=O)N[C@H](C(=O)N[C@@H](CC(C)C)C(=O)N[C@@H](CC(C)C)C(N)=O)[C@@H](C)O)[C@@H](C)CC` (Decanoyl-GLLKRIKTLL-NH2): the results for the Activity in data set [1] and in data set [2] were 100% and 62%, respectively. For the same compound, the selectivity ratio in data set [3] and in data set [4] was 2 in each case. Also, in data set [5], the EC50 was found to be 5 µg/mL (≈ 3.82 µM). The minimum inhibitory concentration (MIC) in the data set on Staphylococcus aureus and in the data set with Escherichia coli was 2.5 µg/mL (≈ 1.91 µM) throughout.
Consider `CCCCCCCCC[C@H](NC(=O)CN)C(=O)N[C@@H](CC(C)C)C(=O)N[C@@H](CCCCN)C(=O)N[C@@H](CCCNC(=N)N)C(=O)N[C@H](C(=O)N[C@@H](CCCCN)C(=O)N[C@H](C(=O)N[C@@H](CC(C)C)C(=O)N[C@@H](CC(C)C)C(N)=O)[C@@H](C)O)[C@@H](C)CC` (H-G[X1]LKRIKTLL-NH2), for which the Activity in data set [1] amounted to 48%; in data set [2], 47%. Further, the selectivity ratio in data set [3] stood at 43.2; in data set [4] it was 10.5. In data set [5], the EC50 was determined as 108 µg/mL (≈ 88.3 µM). Also, the values for the minimal inhibitory concentration (MIC) in the data set on Staphylococcus aureus and in the data set on Escherichia coli were 2.5 µg/mL (≈ 2.04 µM) and 5.2 µg/mL (≈ 4.25 µM), respectively.
Turning to `CCCCCCCCC[C@H](NC(=O)[C@H](CCCNC(=N)N)NC(=O)[C@H](CCCCN)NC(=O)[C@H](CC(C)C)NC(=O)[C@H](CC(C)C)NC(=O)CN)C(=O)N[C@@H](CCCCN)C(=O)N[C@H](C(=O)N[C@@H](CC(C)C)C(=O)N[C@@H](CC(C)C)C(N)=O)[C@@H](C)O` (H-GLLKR[X1]KTLL-NH2), the Activity is 48% in data set [1] and 45% in data set [2]. The selectivity ratio in data set [3] turned out to be 15.6; in data set [4], 1.9. In data set [5], this compound returned a concentration for a half-maximal effect (EC50) of 39 µg/mL (≈ 31.9 µM). In addition, the minimum inhibitory concentration (MIC) in the data set on Staphylococcus aureus turned out to be 2.5 µg/mL (≈ 2.04 µM); in the data set with Escherichia coli it was 10.3 µg/mL (≈ 8.42 µM).
